Reference: ChEMBL document CHEMBL3797060, “Discovery of 5-Chloro-1-(5-chloro-2-(methylsulfonyl)benzyl)-2-imino-1,2-dihydropyridine-3-carboxamide (TAK-259) as a Novel, Selective, and Orally Active α1D Adrenoceptor Antagonist with Antiurinary Frequency Effects: Reducing Human Ether-a-go-go-Related Gene (hERG) Liabilities” (J Med Chem, 2016)

Assays:
[1] = molecular target: Voltage-gated inwardly rectifying potassium channel KCNH2 (Homo sapiens, UniProt Q12809); experiment: Inhibition of human ERG channel expressed in CHO cells assessed as peak tail current at 10 uM incubated for 5 mins by patch-clamp assay; format: cell-based; conditions: cho, 5 min, 10 µM
Chain of Voltage-gated inwardly rectifying potassium channel KCNH2 (Q12809 whole entry): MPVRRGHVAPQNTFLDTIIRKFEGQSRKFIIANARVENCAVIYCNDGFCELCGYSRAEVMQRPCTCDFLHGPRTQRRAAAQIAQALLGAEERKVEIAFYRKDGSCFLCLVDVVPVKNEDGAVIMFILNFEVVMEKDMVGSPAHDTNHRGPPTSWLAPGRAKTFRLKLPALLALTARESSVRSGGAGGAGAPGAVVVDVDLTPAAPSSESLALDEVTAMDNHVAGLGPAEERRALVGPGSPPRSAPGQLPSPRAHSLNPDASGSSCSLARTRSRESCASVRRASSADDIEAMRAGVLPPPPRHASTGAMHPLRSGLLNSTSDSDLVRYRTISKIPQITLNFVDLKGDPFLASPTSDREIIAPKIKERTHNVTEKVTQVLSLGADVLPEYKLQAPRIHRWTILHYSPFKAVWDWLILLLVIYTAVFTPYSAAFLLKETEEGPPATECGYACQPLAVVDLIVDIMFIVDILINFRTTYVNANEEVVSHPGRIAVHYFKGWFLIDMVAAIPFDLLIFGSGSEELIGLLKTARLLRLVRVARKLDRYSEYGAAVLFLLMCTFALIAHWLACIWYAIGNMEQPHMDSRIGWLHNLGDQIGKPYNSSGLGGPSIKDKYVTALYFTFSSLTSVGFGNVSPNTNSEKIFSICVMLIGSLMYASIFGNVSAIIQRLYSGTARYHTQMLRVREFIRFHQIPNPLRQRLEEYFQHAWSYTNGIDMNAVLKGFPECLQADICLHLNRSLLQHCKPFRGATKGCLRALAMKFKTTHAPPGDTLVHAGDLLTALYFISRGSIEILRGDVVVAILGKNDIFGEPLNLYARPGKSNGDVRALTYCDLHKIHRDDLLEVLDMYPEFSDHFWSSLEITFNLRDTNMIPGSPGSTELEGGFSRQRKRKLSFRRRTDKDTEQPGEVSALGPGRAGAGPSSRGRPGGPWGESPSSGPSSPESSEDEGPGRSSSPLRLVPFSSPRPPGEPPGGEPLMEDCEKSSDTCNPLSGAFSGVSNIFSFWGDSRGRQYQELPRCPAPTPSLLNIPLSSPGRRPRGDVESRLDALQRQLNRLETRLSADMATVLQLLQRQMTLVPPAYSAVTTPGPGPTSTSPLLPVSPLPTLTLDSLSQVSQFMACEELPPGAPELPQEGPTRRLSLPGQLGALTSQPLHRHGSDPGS
Summary of the method: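 CHO cells stably expressing hERG, grown at 32 °C, 5% CO2 in Ham's F-12 with 10% FBS and 500 µg/mL Geneticin. Population patch clamp with PBS (Ca/Mg) outside, KCl/MgCl2/EGTA/HEPES pH 7.3 inside, amphotericin B perforation. Holding −80 mV, step to 40 mV 2 s, then −50 mV 2 s. Peak tail current taken before and after 5 min compound exposure, inhibition = 100 − post/pre×100, n = 3 or 4.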

[2] = Clearance in human liver microsomes at 1 uM after 15 to 30 mins by LC/MS/MS analysis; format: ADME; conditions: read-out: CLH
Summary of the method: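 Incubated with 0.2 mg/mL microsomal protein in 50 mM potassium phosphate, pH 7.4. Reaction started with an NADPH-generating system (MgCl2, glucose-6-phosphate, β-NADP+, G6P dehydrogenase). Stopped with acetonitrile at 15 and 30 min, then analysed for remaining compound. Metabolic velocity taken as the slope of the concentration-time plot.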

[3] = Permeability of compound at pH 7.4 by PAMPA; format: ADME; conditions: read-out: permeability
[4] = molecular target: CYP3A4 (Homo sapiens, UniProt P08684); experiment: Reversible inhibition of CYP3A4 in human liver microsomes at 10 uM using midazolam as substrate incubated for 10 mins by LC/MS/MS analysis; format: ADME; conditions: probe midazolam
Chain of CYP3A4 (P08684 whole entry): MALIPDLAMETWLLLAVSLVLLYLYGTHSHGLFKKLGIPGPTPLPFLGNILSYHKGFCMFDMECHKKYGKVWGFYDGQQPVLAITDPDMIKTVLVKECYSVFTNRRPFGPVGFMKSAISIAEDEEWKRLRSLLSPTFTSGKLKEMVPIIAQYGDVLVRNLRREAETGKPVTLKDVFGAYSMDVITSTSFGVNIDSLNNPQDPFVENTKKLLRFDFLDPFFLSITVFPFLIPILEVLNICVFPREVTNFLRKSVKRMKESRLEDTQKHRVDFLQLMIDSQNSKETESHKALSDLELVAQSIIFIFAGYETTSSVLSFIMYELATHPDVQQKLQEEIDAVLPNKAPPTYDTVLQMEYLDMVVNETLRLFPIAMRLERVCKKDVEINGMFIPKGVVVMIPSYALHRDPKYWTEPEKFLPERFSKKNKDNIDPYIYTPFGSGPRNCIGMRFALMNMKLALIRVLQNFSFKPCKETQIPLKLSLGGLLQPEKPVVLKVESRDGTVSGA
Summary of the method: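 Midazolam incubated with 0.1 mg/mL microsomes and test compound at 37 °C. Stopped with acetonitrile/water and centrifuged. 1'-Hydroxymidazolam peak measured in the supernatant.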

Question: With Cl.N=c1c(C(N)=O)cc(Cl)cn1Cc1cccc(Cl)c1 as the compound, how does the “inhibition (INH)” value [1] read?
Answer: 47%

Question: What about the microsomal CLint at 1 µM [2] of the same compound?
Answer: 3 µL/min/mg

Question: What about the Papp [3] of the same compound?
Answer: 11.6 ×10⁻⁶ cm/s

Question: And the inhibition at 10 min, 10 µM [4]?
Answer: -1.6%
